Measurements reported in ChEMBL document CHEMBL3046830, “Isolation and identification of secondary metabolites of Clitocybe nuda responsible for inhibition of zoospore germination of Phytophthora capsici” (2012).
Activity calls are given as the source filed them. No cut-off for these calls is given here.

Experiments:
Assay type in all cases: functional
[1] = test system: Phytophthora capsici; test: Antimicrobial activity against Phytophthora capsici PCM81 assessed as inhibition of zoospore germination at 500 mg/L at 24 degC for 8 hr; details: for inhibition at 500 µg/mL: PCM81, 8 h
Method in brief: (§1)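 P. capsici PCM81 sporangia grown 5 days on 10% V8 agar at 24 °C under a 12 h light–dark cycle. Zoospores released in sterile water for 1 day at 24 °C, then chilled at 4 °C for 1 h. The suspension is mixed 1:1 with the sample in a cavity slide and kept moist; a distilled-water mix is the control. Germination is scored after 8 h at 24 °C, counting 100 spores × 4 replicates, with the experiment run twice and analysed by Duncan's test.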

[2] = test system: Phytophthora capsici; test: Antimicrobial activity against Phytophthora capsici PCM81 assessed as zoospore germination at 1000 ppm at 24 degC for 8 hr; method in brief: as §1
[3] = test system: Phytophthora capsici; test: Antimicrobial activity against Phytophthora capsici PCM81 assessed as zoospore germination at 100 ppm at 24 degC for 8 hr; method in brief: as §1
[4] = test system: Phytophthora capsici; test: Antimicrobial activity against Phytophthora capsici PCM81 assessed as zoospore germination at 500 ppm at 24 degC for 8 hr; method in brief: as §1

| Structure (SMILES) | inhibition at 500 µg/mL [1] | Activity [2] | Activity [3] | Activity [4] | inhibition [1] |
| --- | --- | --- | --- | --- | --- |
| O=CC1=CC=C(O)OC1 | 86% | 0% | 77% | 14.5% | – |
| O=Cc1c[nH]c2ccccc12 [3-FORMYLINDOLE] | – | 0% | 57% | 0% | Active |
| COCC1=C(C)C(=O)C=C(OC)C1=O | 97% | 0% | 65% | 3% | – |
